Peptide text beside a SMILES is read from it. * marks the point of attachment. Dansyl = CN(C)c1cccc2c(S(=O)(=O)*)cccc12
How the values were obtained:
[1] = target: Tiam1 PDZ domain (wild-type) (Homo sapiens, UniProt Q13009); test: Equilibrium fluorescence anisotropy binding of dansylated peptides
Method in brief: (§1)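 Purified PDZ domains were titrated from a 1.5 mM stock into 1 μM N-terminally dansylated peptide at 25 °C in a stirred cuvette. Proteins were expressed in E. coli BL21(DE3), purified by Ni-chelate and size-exclusion chromatography, and His6-tag cleaved by TEV; Tiam2 is mouse residues 809–994; mutants made by site-directed mutagenesis. Anisotropy ex 340/em 550 nm, buffer-blank corrected. Kd from hyperbolic fit, mean of ≥3 independent runs; ΔG = RT ln Kd (298.15 K).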

Tiam2 PDZ domain = target: T1, Tiam2 PDZ domain (Mus musculus, UniProt Q6ZPF3); test: as above
T1 sequence (Q6ZPF3 908-997 limits assumed): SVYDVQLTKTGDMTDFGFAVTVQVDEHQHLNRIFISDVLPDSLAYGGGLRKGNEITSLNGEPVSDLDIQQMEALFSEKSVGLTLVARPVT
Method in brief: as §1

Tiam1 PDZ L911M = Tiam1 PDZ L911M (Homo sapiens, UniProt Q13009, L911M); test: Fluorescence anisotropy binding, Tiam1 PDZ mutant; settings: for ΔGb: Tiam1 PDZ L911M; for ΔΔGb: ΔGb(mutant) − ΔGb(wild-type), L911M
Method in brief: as §1

Tiam1 PDZ K912E = Tiam1 PDZ K912E (Homo sapiens, UniProt Q13009, K912E); test: Fluorescence anisotropy binding, Tiam1 PDZ mutant; settings: for ΔGb: Tiam1 PDZ K912E; for ΔΔGb: ΔGb(mutant) − ΔGb(wild-type), K912E
Method in brief: as §1

Tiam1 PDZ L911M/K912E [2] = target: Tiam1 PDZ L911M/K912E (Mus musculus, UniProt Q60610, L911M/K912E, species not given); test: Fluorescence anisotropy binding and double-mutant cycle, Tiam1 PDZ mutant; settings: Tiam1 PDZ L911M/K912E; for Kd: fluorescence anisotropy, 25 °C
Method in brief: (§2)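 Wild-type, single- and double-mutant Tiam1 PDZ (E. coli-expressed, tag-cleaved) were each titrated into 1 μM dansylated peptide at 25 °C. Anisotropy read at ex 340/em 550 nm; Kd from hyperbolic fit, ≥3 independent runs. ΔG = RT ln Kd at 298.15 K. Coupling energy ΔΔΔGint = (ΔGWT − ΔGM1) − (ΔGM2 − ΔGDM), with errors propagated by standard methods.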

Tiam1 PDZ L911M/K912E [3] = test: as above; settings: for ΔΔΔGint (pair-wise coupling free energy): double-mutant cycle L911/K912 (S-2 pocket); for Σ singles: sum of ΔΔGb of single mutants L911M and K912E; for ΔΔGb: ΔGb(mutant) − ΔGb(wild-type), L911M/K912E
Method in brief: as §2

Tiam1 PDZ L915F = Tiam1 PDZ L915F (Homo sapiens, UniProt Q13009, L915F); test: Fluorescence anisotropy binding, Tiam1 PDZ mutant; settings: for ΔGb: Tiam1 PDZ L915F; for ΔΔGb: ΔGb(mutant) − ΔGb(wild-type), L915F
Method in brief: as §1

Tiam1 PDZ L920V = Tiam1 PDZ L920V (Homo sapiens, UniProt Q13009, L920V); test: Fluorescence anisotropy binding, Tiam1 PDZ mutant; settings: for ΔGb: Tiam1 PDZ L920V; for ΔΔGb: ΔGb(mutant) − ΔGb(wild-type)
Method in brief: as §1

Tiam1 PDZ L915F/L920V [4] = target: Tiam1 PDZ L915F/L920V (Mus musculus, UniProt Q60610, L915F/L920V, species not given); test: Fluorescence anisotropy binding and double-mutant cycle, Tiam1 PDZ mutant; settings: Tiam1 PDZ L915F/L920V; for Kd: fluorescence anisotropy, 25 °C
Method in brief: as §2

Tiam1 PDZ L915F/L920V [5] = test: as above; settings: for ΔΔΔGint (pair-wise coupling free energy): double-mutant cycle L915/L920 (S0 pocket); for Σ singles: sum of ΔΔGb of single mutants L915F and L920V
Method in brief: as §2

[6] = target: Tiam1 PDZ QM (L911M/K912E/L915F/L920V) (Homo sapiens, UniProt Q13009, K912E/L911M/L915F/L920V); test: Fluorescence anisotropy binding, Tiam1 PDZ quadruple mutant; settings: for ΔGb: Tiam1 PDZ QM
Method in brief: as §1

[7] = test system: Tiam1 PDZ QM (L911M/K912E/L915F/L920V); test: as above; settings: for ΔΔGb: ΔGb(mutant) − ΔGb(wild-type), QM
Method in brief: as §1

Tiam1 PDZ domain (wild-type), sequence (Q13009 841-930 limits assumed): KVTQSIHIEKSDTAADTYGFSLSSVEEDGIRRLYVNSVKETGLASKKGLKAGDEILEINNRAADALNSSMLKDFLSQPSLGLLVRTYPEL
Tiam1 PDZ K912E, sequence (Q13009 841-930 K912E limits assumed): as the sequence (Q13009 841-930 limits assumed) above, with K72E counted along it
Tiam1 PDZ QM (L911M/K912E/L915F/L920V) (Homo sapiens, UniProt Q13009, K912E/L911M/L915F/L920V), sequence (Q13009 841-930 L911M/K912E/L915F/L920V limits assumed): as the sequence (Q13009 841-930 limits assumed) above, with L71M, K72E, L75F, L80V counted along it
Tiam1 PDZ L911M, sequence (Q13009 841-930 L911M limits assumed): as the sequence (Q13009 841-930 limits assumed) above, with L71M counted along it
Tiam1 PDZ L915F, sequence (Q13009 841-930 L915F limits assumed): as the sequence (Q13009 841-930 limits assumed) above, with L75F counted along it
Tiam1 PDZ L915F/L920V (Mus musculus, UniProt Q60610, L915F/L920V, species not given), sequence (Q60610 2-1591 L915F/L920V): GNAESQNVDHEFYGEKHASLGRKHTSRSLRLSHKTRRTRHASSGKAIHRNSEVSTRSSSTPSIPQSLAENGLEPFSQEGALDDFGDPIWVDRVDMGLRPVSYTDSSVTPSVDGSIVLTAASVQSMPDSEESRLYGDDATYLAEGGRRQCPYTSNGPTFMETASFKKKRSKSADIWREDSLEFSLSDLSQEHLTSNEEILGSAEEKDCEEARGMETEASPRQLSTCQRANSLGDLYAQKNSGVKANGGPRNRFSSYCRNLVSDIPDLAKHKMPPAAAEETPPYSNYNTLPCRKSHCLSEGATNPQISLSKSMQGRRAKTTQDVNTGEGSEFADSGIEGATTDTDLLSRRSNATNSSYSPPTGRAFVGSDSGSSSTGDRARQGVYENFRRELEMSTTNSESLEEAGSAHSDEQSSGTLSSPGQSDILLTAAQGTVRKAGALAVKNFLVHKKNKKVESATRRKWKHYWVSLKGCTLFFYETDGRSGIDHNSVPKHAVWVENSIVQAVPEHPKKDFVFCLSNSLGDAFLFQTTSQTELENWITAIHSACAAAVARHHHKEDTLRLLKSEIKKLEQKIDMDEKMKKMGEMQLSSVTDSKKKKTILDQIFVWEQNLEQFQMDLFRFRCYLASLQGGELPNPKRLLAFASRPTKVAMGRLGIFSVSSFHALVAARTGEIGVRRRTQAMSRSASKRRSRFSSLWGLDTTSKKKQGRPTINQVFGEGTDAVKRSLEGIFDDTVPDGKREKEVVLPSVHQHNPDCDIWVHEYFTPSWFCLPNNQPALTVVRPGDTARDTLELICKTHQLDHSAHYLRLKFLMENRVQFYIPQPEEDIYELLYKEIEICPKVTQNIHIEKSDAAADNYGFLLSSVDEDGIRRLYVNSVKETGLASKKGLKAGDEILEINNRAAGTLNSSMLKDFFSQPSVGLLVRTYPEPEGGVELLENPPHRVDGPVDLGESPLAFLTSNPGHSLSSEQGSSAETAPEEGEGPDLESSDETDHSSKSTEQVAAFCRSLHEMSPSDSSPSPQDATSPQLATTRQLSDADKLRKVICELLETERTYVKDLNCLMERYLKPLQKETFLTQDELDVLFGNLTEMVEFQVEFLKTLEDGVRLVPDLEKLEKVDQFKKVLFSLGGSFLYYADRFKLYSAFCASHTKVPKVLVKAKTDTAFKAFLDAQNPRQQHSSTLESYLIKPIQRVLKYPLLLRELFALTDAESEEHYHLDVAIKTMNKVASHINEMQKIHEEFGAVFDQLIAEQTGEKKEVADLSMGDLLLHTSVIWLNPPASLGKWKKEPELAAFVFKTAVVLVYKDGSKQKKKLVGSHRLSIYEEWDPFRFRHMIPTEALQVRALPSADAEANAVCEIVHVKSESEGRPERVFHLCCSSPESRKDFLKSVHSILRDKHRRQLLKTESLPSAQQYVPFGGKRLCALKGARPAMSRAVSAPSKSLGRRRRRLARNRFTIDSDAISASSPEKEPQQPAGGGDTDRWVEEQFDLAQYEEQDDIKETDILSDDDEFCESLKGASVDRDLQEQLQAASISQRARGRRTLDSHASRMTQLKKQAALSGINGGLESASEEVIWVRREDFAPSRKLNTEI
Tiam1 PDZ L920V, sequence (Q13009 841-930 L920V limits assumed): as the sequence (Q13009 841-930 limits assumed) above, with L80V counted along it
Tiam1 PDZ L911M/K912E (Mus musculus, UniProt Q60610, L911M/K912E, species not given), sequence (Q60610 2-1591 L911M/K912E): as the sequence (Q60610 2-1591 L915F/L920V) above, with L910M, K911E, F914L, V919L counted along it

Row | SMILES | Kd [1] [µM] | Kd (Tiam2 PDZ domain) [µM] | Kd (Tiam1 PDZ L911M) [µM] | ΔGb (Tiam1 PDZ L911M) [kcal/mol] | ΔΔGb (Tiam1 PDZ L911M) [kcal/mol] | Kd (Tiam1 PDZ K912E) [µM] | ΔGb (Tiam1 PDZ K912E) [kcal/mol] | ΔΔGb (Tiam1 PDZ K912E) [kcal/mol] | ΔGb (Tiam1 PDZ L911M/K912E [2]) [kcal/mol] | Kd (Tiam1 PDZ L911M/K912E [2]) [µM] | ΔΔΔGint (pair-wise coupling free energy) (Tiam1 PDZ L911M/K912E [3]) [kcal/mol] | Σ singles (Tiam1 PDZ L911M/K912E [3]) [kcal/mol] | ΔΔGb (Tiam1 PDZ L911M/K912E [3]) [kcal/mol] | Kd (Tiam1 PDZ L915F) [µM] | ΔGb (Tiam1 PDZ L915F) [kcal/mol] | ΔΔGb (Tiam1 PDZ L915F) [kcal/mol] | Kd (Tiam1 PDZ L920V) [µM] | ΔGb (Tiam1 PDZ L920V) [kcal/mol] | ΔΔGb (Tiam1 PDZ L920V; L920V) [kcal/mol] | ΔGb (Tiam1 PDZ L915F/L920V [4]) [kcal/mol] | also measured
1 | CN(C)c1cccc2c(S(=O)(=O)N[C@@H](CCC(=O)O)C(=O)N[C@@H](CC(N)=O)C(=O)N[C@@H](CCC(N)=O)C(=O)N[C@@H](CCCCN)C(=O)N[C@@H](CCC(=O)O)C(=O)N[C@@H](Cc3ccc(O)cc3)C(=O)N[C@@H](Cc3ccccc3)C(=O)N[C@@H](Cc3ccccc3)C(=O)O)cccc12 [Caspr4] (Dansyl-ENQKEYFF-OH) |  | 3.4 ± 0.3 | 14 ± 0.3 | -6.61 ± 0.01 | -0.18 ± 0.02 | 58.6 ± 4.1 | -5.77 ± 0.04 | 0.67 ± 0.04 | -6.19 ± 0.02 | 28.9 ± 0.9 | -0.25 ± 0.04 | 0.49 ± 0.04 | 0.24 ± 0.02 | 61 ± 4 | -5.74 ± 0.04 | 0.69 ± 0.04 | 10.8 ± 0.6 | -6.77 ± 0.03 | -0.33 ± 0.04 | -5.61 ± 0.04 | ΔGb ([1]; wild-type Tiam1 PDZ, ΔG = RT ln(Kd), T 298.15 K): -6.43 ± 0.01 kcal/mol; fold lower Kd for Tiam2 PDZ than for Tiam1 PDZ (Tiam2 PDZ domain; Tiam2 vs Tiam1 PDZ): ~6 fold; fold decrease in Kd vs wild-type Tiam1 PDZ (Tiam1 PDZ L920V; L920V): ~2 fold; Kd (Tiam1 PDZ L915F/L920V [4]): 76.5 ± 3.4 µM; ΔΔΔGint (pair-wise coupling free energy) (Tiam1 PDZ L915F/L920V [5]): 0.38 ± 0.10 kcal/mol; Σ singles (Tiam1 PDZ L915F/L920V [5]): 0.36 ± 0.06 kcal/mol; Kd [6]: 18.3 ± 0.3 µM; ΔGb [6]: -6.46 ± 0.01 kcal/mol; fold higher Kd than Tiam2 PDZ domain ([7]; QM vs Tiam2 PDZ): 5 fold; ΔΔGb [7]: -0.02 ± 0.02 kcal/mol
2 | CC(C)[C@H](NC(=O)[C@H](Cc1ccc(O)cc1)NC(=O)[C@@H](NC(=O)[C@H](CCCNC(=N)N)NC(=O)[C@H](CCCCN)NC(=O)[C@H](C)NC(=O)[C@H](C)NC(=O)[C@H](Cc1ccc(O)cc1)NS(=O)(=O)c1cccc2c(N(C)C)cccc12)[C@@H](C)O)C(=O)O [Tiam2 peptide 1 (Group I)] (Dansyl-YAAKRTYV-OH) | > 250 | 77.6 ± 2.4 |  |  |  |  |  |  |  |  |  |  |  |  |  |  |  |  |  |  | 
3 | C[C@H](NC(=O)[C@H](Cc1ccc(O)cc1)NC(=O)[C@H](Cc1ccccc1)NC(=O)[C@H](CCC(=O)O)NC(=O)[C@H](CCC(=O)O)NC(=O)[C@H](CCC(N)=O)NC(=O)[C@H](CCCCN)NC(=O)[C@@H](NS(=O)(=O)c1cccc2c(N(C)C)cccc12)[C@@H](C)O)C(=O)O [Syndecan1] (Dansyl-TKQEEFYA-OH) |  | 200 ± 20 | 34.7 ± 0.7 | -6.08 ± 0.01 | 0.15 ± 0.02 | 140 ± 20 | -5.25 ± 0.08 | 0.98 ± 0.09 | -5.00 ± 0.10 | 211 ± 36 | 0.07 ± 0.13 | 1.13 ± 0.09 | 1.20 ± 0.10 | 81 ± 7 | -5.58 ± 0.05 | 0.65 ± 0.06 | 46 ± 3 | -5.92 ± 0.03 | 0.31 ± 0.04 | -4.91 ± 0.08 | Kd (Tiam1 PDZ L915F/L920V [4]): 250 ± 20 µM; ΔΔΔGint (pair-wise coupling free energy) (Tiam1 PDZ L915F/L920V [5]): 0.36 ± 0.13 kcal/mol; Σ singles (Tiam1 PDZ L915F/L920V [5]): 0.96 ± 0.07 kcal/mol; ΔΔGb (Tiam1 PDZ L915F/L920V [5]; ΔGb(mutant) − ΔGb(wild-type), L915F/L920V): 1.32 ± 0.09 kcal/mol; Kd [6]: 122 ± 8 µM; ΔGb [6]: -5.33 ± 0.04 kcal/mol; fold lower Kd than Tiam2 PDZ domain ([7]; QM vs Tiam2 PDZ): 1.6 fold; ΔΔGb [7]: 0.89 ± 0.04 kcal/mol

More lines, main results first:

Row | Kd [1] [µM] | Kd (Tiam2 PDZ domain) [µM] | Kd (Tiam1 PDZ L911M) [µM] | ΔGb (Tiam1 PDZ L911M) [kcal/mol] | ΔΔGb (Tiam1 PDZ L911M) [kcal/mol] | Kd (Tiam1 PDZ K912E) [µM] | ΔGb (Tiam1 PDZ K912E) [kcal/mol] | ΔΔGb (Tiam1 PDZ K912E) [kcal/mol] | ΔGb (Tiam1 PDZ L911M/K912E [2]) [kcal/mol] | Kd (Tiam1 PDZ L911M/K912E [2]) [µM] | ΔΔΔGint (pair-wise coupling free energy) (Tiam1 PDZ L911M/K912E [3]) [kcal/mol] | Σ singles (Tiam1 PDZ L911M/K912E [3]) [kcal/mol] | ΔΔGb (Tiam1 PDZ L911M/K912E [3]) [kcal/mol] | Kd (Tiam1 PDZ L915F) [µM] | ΔGb (Tiam1 PDZ L915F) [kcal/mol] | ΔΔGb (Tiam1 PDZ L915F) [kcal/mol] | Kd (Tiam1 PDZ L920V) [µM] | ΔGb (Tiam1 PDZ L920V) [kcal/mol] | ΔΔGb (Tiam1 PDZ L920V; L920V) [kcal/mol] | ΔGb (Tiam1 PDZ L915F/L920V [4]) [kcal/mol] | SMILES | also measured
4 | > 250 | 9.9 ± 2.2 |  |  |  |  |  |  |  |  |  |  |  |  |  |  |  |  |  |  | C[C@H](NC(=O)[C@H](C)NC(=O)[C@H](Cc1ccc(O)cc1)NS(=O)(=O)c1cccc2c(N(C)C)cccc12)C(=O)NCC(=O)N[C@@H](CCCNC(=N)N)C(=O)N[C@@H](CCCCN)C(=O)N[C@@H](Cc1c[nH]cn1)C(=O)N[C@@H](Cc1ccccc1)C(=O)O [Tiam2 peptide 2 (Group II)] (Dansyl-YAAGRKHF-OH) | 
5 | 200 ± 50 | 7.7 ± 1.3 |  |  |  |  |  |  |  |  |  |  |  |  |  |  |  |  |  |  | C[C@H](NC(=O)[C@H](C)NC(=O)[C@H](Cc1ccc(O)cc1)NS(=O)(=O)c1cccc2c(N(C)C)cccc12)C(=O)N[C@@H](CCCCN)C(=O)N[C@@H](C)C(=O)N[C@@H](Cc1ccccc1)C(=O)N[C@@H](CCCNC(=N)N)C(=O)N[C@@H](Cc1ccccc1)C(=O)O [Tiam1 peptide 3 (Group II)] (Dansyl-YAAKAFRF-OH) | 
6 | > 250 | 28.7 ± 4.9 |  |  |  |  |  |  |  |  |  |  |  |  |  |  |  |  |  |  | CC[C@H](C)[C@H](NC(=O)[C@H](CC(C)C)NC(=O)[C@H](C)NC(=O)[C@H](C)NC(=O)[C@H](Cc1ccc(O)cc1)NS(=O)(=O)c1cccc2c(N(C)C)cccc12)C(=O)N[C@@H](Cc1c[nH]cn1)C(=O)N[C@@H](CCCCN)C(=O)N[C@@H](Cc1ccccc1)C(=O)O [Tiam2 peptide 3 (Group II)] (Dansyl-YAALIHKF-OH) | 
